Laboratory results from ChEMBL document CHEMBL4138104, “Indole carboxylic acid esters of melampomagnolide B are potent anticancer agents against both hematological and solid tumor cells” (Eur J Med Chem, 2017).

Legend:
Format in all cases: functional
SR = assay: Growth inhibition of human SR cells incubated for 48 hrs by sulforhodamine B assay
In short: (§1)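 NCI-60 screen run at NCI. Cells grown in RPMI medium with 5% FBS and 2 mM L-glutamine, plated at 5,000–40,000 cells/well, and preincubated 24 h at 37 °C. Time-zero plates were TCA-fixed. Compounds came from DMSO stocks and were tested at five concentrations from 10^-4 to 10^-8 M for 48 h. Cells were then TCA-fixed, stained with 0.4% SRB, and OD read at 515 nm. GI50 is the concentration giving a 50% reduction in net protein increase versus control.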

CAKI-1 = assay: Growth inhibition of human Caki1 cells incubated for 48 hrs by sulforhodamine B assay; conditions: CAKI-1, 48 h
In short: (§2)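 NCI-60 screen. Compounds were dosed at five concentrations spanning 10^-4 to 10^-8 M for 48 h at 37 °C. Cells were TCA-fixed, stained with 0.4% SRB and read at 515 nm against time-zero and vehicle controls. GI50 is the concentration giving a 50% reduction in net protein increase.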

SNB-75 = assay: Growth inhibition of human SNB75 cells incubated for 48 hrs by sulforhodamine B assay; conditions: SNB-75, 48 h; in short: as §1
M14 = assay: Growth inhibition of human M14 cells incubated for 48 hrs by sulforhodamine B assay; conditions: M14, 48 h; in short: as §2
IGROV-1 = assay: Growth inhibition of human IGROV1 cells incubated for 48 hrs by sulforhodamine B assay; conditions: IGROV-1, 48 h; in short: as §2
MDA-MB-435 = assay: Growth inhibition of human MDA-MB-435 cells incubated for 48 hrs by sulforhodamine B assay; conditions: MDA-MB-435, 48 h; in short: as §2
OVCAR-3 = assay: Growth inhibition of human OVCAR3 cells incubated for 48 hrs by sulforhodamine B assay; conditions: OVCAR-3, 48 h; in short: as §2
ACHN = assay: Growth inhibition of human ACHN cells incubated for 48 hrs by sulforhodamine B assay; in short: as §2
COLO 205 = assay: Growth inhibition of human COLO205 cells incubated for 48 hrs by sulforhodamine B assay; conditions: COLO 205, 48 h; in short: as §2
EKVX = assay: Growth inhibition of human EKVX cells incubated for 48 hrs by sulforhodamine B assay; in short: as §2
SK-MEL-2 = assay: Growth inhibition of human SK-MEL-2 cells incubated for 48 hrs by sulforhodamine B assay; conditions: SK-MEL-2, 48 h; in short: as §2
MDA-MB-231 = assay: Growth inhibition of human MDA-MB-231/ATCC cells incubated for 48 hrs by sulforhodamine B assay; conditions: MDA-MB-231, 48 h; in short: as §2
786-0 = assay: Growth inhibition of human 786-0 cells incubated for 48 hrs by sulforhodamine B assay; conditions: 786-0, 48 h; in short: as §2
HOP-62 = assay: Growth inhibition of human HOP62 cells incubated for 48 hrs by sulforhodamine B assay; conditions: HOP-62, 48 h; in short: as §2
NCI-H522 = assay: Growth inhibition of human NCI-H522 cells incubated for 48 hrs by sulforhodamine B assay; conditions: NCI-H522, 48 h; in short: as §2
TK-10 = assay: Growth inhibition of human TK10 cells incubated for 48 hrs by sulforhodamine B assay; conditions: TK-10, 48 h; in short: as §1
T47D = assay: Growth inhibition of human T47D cells incubated for 48 hrs by sulforhodamine B assay; in short: as §1
BT-549 = assay: Growth inhibition of human BT549 cells incubated for 48 hrs by sulforhodamine B assay; conditions: BT-549, 48 h; in short: as §2
OVCAR-4 = assay: Growth inhibition of human OVCAR4 cells incubated for 48 hrs by sulforhodamine B assay; conditions: OVCAR-4, 48 h; in short: as §2
MDA-MB-468 = assay: Growth inhibition of human MDA-MB-468 cells incubated for 48 hrs by sulforhodamine B assay; conditions: MDA-MB-468, 48 h; in short: as §2
PC-3 = assay: Growth inhibition of human PC3 cells incubated for 48 hrs by sulforhodamine B assay; conditions: PC-3, 48 h; in short: as §2
SK-MEL-5 = assay: Growth inhibition of human SK-MEL-5 cells incubated for 48 hrs by sulforhodamine B assay; conditions: SK-MEL-5, 48 h; in short: as §2
Hs-578T = assay: Growth inhibition of human Hs 578T cells incubated for 48 hrs by sulforhodamine B assay; in short: as §2
[1] = Potency index, ratio of melampomagnolide-B EC50 to compound EC50 for human M9-ENL1 cells
In short: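 M9-ENL1 AML cells, derived by MLL-ENL transduction of human blood cells, were plated at 10^6 cells/mL in alpha-MEM with 5% human plasma, 20% FBS, SCF, IL-3, IL-7 and FLT3 ligand. Exposure was 24 h. Non-apoptotic (Annexin V/7-AAD double-negative) fraction was normalized to vehicle, in triplicate, to give EC50. PTL and MMB were run as reference controls.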

DU-145 = assay: Growth inhibition of human DU145 cells incubated for 48 hrs by sulforhodamine B assay; conditions: DU-145, 48 h; in short: as §2

| Structure (SMILES) | GI50 (SR) | GI50 (SNB-75) | GI50 (M14) | GI50 (IGROV-1) | GI50 (MDA-MB-435) | GI50 (OVCAR-3) | GI50 (COLO 205) | GI50 (EKVX) | GI50 (SK-MEL-2) | GI50 (MDA-MB-231) | GI50 (786-0) | GI50 (HOP-62) | GI50 (NCI-H522) | GI50 (TK-10) | GI50 (T47D) | GI50 (OVCAR-4) | GI50 (MDA-MB-468) | GI50 (PC-3) | GI50 (SK-MEL-5) | GI50 (Hs-578T) | further results |
| --- | --- | --- | --- | --- | --- | --- | --- | --- | --- | --- | --- | --- | --- | --- | --- | --- | --- | --- | --- | --- | --- |
| C=C1C(=O)O[C@@H]2[C@H]3O[C@]3(C)CC/C=C(/COC(=O)c3cc4cc(Cl)ccc4[nH]3)CC[C@@H]12 | 0.77 µM | 0.57 µM | 1.47 µM | 1.38 µM | 1.24 µM | 1.25 µM | 1.72 µM | 1.4 µM | 1.73 µM | 1.32 µM | 1.51 µM | 2.22 µM | 1.59 µM | 1.75 µM | 1.34 µM | 1.33 µM | 1.89 µM | 2.42 µM | 1.91 µM | 2.25 µM | GI50 (CAKI-1): 1.19 µM; GI50 (ACHN): 1.35 µM; GI50 (BT-549): 1.31 µM; Ratio IC50 [1]: 2 - 20 |
| C=C1C(=O)O[C@@H]2[C@H]3O[C@]3(C)CC/C=C(/COC(=O)CCCc3c[nH]c4ccccc34)CC[C@@H]12 | 1.73 µM | 12.6 µM | 1.66 µM | 1.63 µM | 1.73 µM | 1.53 µM | 1.86 µM | 2.02 µM | 1.96 µM | 1.78 µM | 1.6 µM | 6.54 µM | 1.57 µM | 1.64 µM | 2.17 µM | 1.66 µM | 1.76 µM | 1.92 µM | 1.74 µM | 3.19 µM | GI50 (BT-549): 1.37 µM; GI50 (DU-145): 1.67 µM; Ratio IC50 [1]: 2 - 20 |
| C=C1C(=O)O[C@@H]2[C@H]3O[C@]3(C)CC/C=C(/COC(=O)c3cn(C)c4ccccc34)CC[C@@H]12 | 0.34 µM | 1.09 µM | 1.41 µM | 0.69 µM | 1.35 µM | 0.38 µM | 1.24 µM | 0.96 µM | 1.38 µM | 1.05 µM | 1.46 µM | 1.81 µM | 0.39 µM | 1.1 µM | 1.19 µM | 1.14 µM | 0.44 µM | 1.47 µM | 1.42 µM | 2.39 µM | GI50 (ACHN): 0.82 µM; GI50 (BT-549): 0.51 µM; GI50 (DU-145): 1.01 µM; Ratio IC50 [1]: 2 - 20 |
| C=C1C(=O)O[C@@H]2[C@H]3O[C@]3(C)CC/C=C(/COC(=O)c3cc4cc(F)ccc4[nH]3)CC[C@@H]12 | 2.03 µM | 11.1 µM | 1.89 µM | 1.44 µM | 1.5 µM | 1.2 µM | 1.64 µM | 1.58 µM | 1.95 µM | 1.59 µM | 1.78 µM | 2.92 µM | 1.65 µM | 1.83 µM | 1.56 µM | 1.67 µM | 1.86 µM | 1.7 µM | 1.85 µM | 2.95 µM | GI50 (CAKI-1): 1.2 µM; GI50 (ACHN): 1.46 µM; GI50 (DU-145): 1.67 µM; Ratio IC50 [1]: 2 - 20 |
| C=C1C(=O)O[C@@H]2[C@H]3O[C@]3(C)CC/C=C(/COC(=O)c3c[nH]c4ccccc34)CC[C@@H]12 | 0.28 µM | 0.2 µM | 0.22 µM | 0.25 µM | 0.24 µM | 0.2 µM | 0.24 µM | 0.31 µM | 0.23 µM | 0.19 µM | 0.32 µM | 0.82 µM | 0.19 µM | 0.28 µM | 0.4 µM | 0.25 µM | 0.19 µM | 0.38 µM | 0.2 µM | 0.61 µM | GI50 (ACHN): 0.21 µM; GI50 (BT-549): 0.17 µM; GI50 (DU-145): 0.38 µM; Ratio IC50 [1]: 2 - 20 |
| C=C1C(=O)O[C@@H]2[C@H]3O[C@]3(C)CC/C=C(/COC(=O)c3cc4ccccc4o3)CC[C@@H]12 | 1.15 µM | 1.34 µM | 1.43 µM | 1.39 µM | 1.43 µM | 0.48 µM | 1.55 µM | 2.02 µM | 1.77 µM | 1.64 µM | 1.81 µM | 2.48 µM | 0.68 µM | 3.01 µM | 1.35 µM | 1.56 µM | 1.5 µM | 1.76 µM | 1.52 µM | 2.91 µM | GI50 (ACHN): 1.44 µM; GI50 (BT-549): 1.48 µM; GI50 (DU-145): 1.18 µM; Ratio IC50 [1]: 2 - 20 |
| C=C1C(=O)O[C@@H]2[C@H]3O[C@]3(C)CC/C=C(/COC(=O)c3cc4ccccc4s3)CC[C@@H]12 | 0.52 µM | 3.52 µM | 1.75 µM | 1.76 µM | 1.33 µM | 0.44 µM | 1.71 µM | 1.69 µM | 1.75 µM | 1.97 µM | 1.52 µM | 1.81 µM | 0.98 µM | 1.55 µM | 1.47 µM | 2.08 µM | 1.63 µM | 1.83 µM | 1.75 µM | 2.89 µM | GI50 (CAKI-1): 1.46 µM; GI50 (ACHN): 1.5 µM; GI50 (DU-145): 1.05 µM; Ratio IC50 [1]: 2 - 20 |
